In ChEMBL document CHEMBL3421533, “The Discovery of Orally Bioavailable Tyrosine Threonine Kinase (TTK) Inhibitors: 3-(4-(heterocyclyl)phenyl)-1H-indazole-5-carboxamides as Anticancer Agents” (J Med Chem, 2015):

test system: not listed separately; assay: AUC in athymic CD1 nude mouse at 10 mg/kg, po by LC-MS/MS analysis; type: ADME, organism-based; design: dose 10 mg/kg, route oral; conditions: plasma

Row | SMILES | AUC [ng·h/mL]
1 | O=C(Nc1ccc2[nH]nc(-c3ccc(N4CCOCC4)cc3)c2c1)C(c1ccsc1)N1CCCC1 (racemic) | 7900
2 | O=CN1[C@@H]2CC[C@H]1C[C@@H](Oc1ccc(-c3n[nH]c4ccc(C(=O)NC(c5ccsc5)C5CCC5)cc34)cc1)C2 (mixture of isomers) | 30
3 | CC(C)CC(NC(=O)c1ccc2[nH]nc(-c3ccc(O[C@H]4C[C@H]5CC[C@@H](C4)N5C=O)cc3)c2c1)c1ccccn1 (mixture of isomers) | 660

test system: not listed separately; assay: Cmax in athymic CD1 nude mouse at 10 mg/kg, po by LC-MS/MS analysis; type: ADME, organism-based; design: dose 10 mg/kg, route oral; conditions: athymic CD1 nude, in vivo

Row | SMILES | Cmax [ng/mL]
4 | O=C(N[C@@H](c1ccccn1)C1CC1)c1ccc2[nH]nc(-c3ccc(N4C5CCC4COC5)cc3)c2c1 | 1500
5 | O=C(Nc1ccc2[nH]nc(-c3ccc(N4CCOCC4)cc3)c2c1)C(c1ccsc1)N1CCCC1 (racemic) | 3500
6 | O=CN1[C@@H]2CC[C@H]1C[C@@H](Oc1ccc(-c3n[nH]c4ccc(C(=O)NC(c5ccsc5)C5CCC5)cc34)cc1)C2 (mixture of isomers) | 33
7 | CC(C)CC(NC(=O)c1ccc2[nH]nc(-c3ccc(O[C@H]4C[C@H]5CC[C@@H](C4)N5C=O)cc3)c2c1)c1ccccn1 (mixture of isomers) | 280

test system: not listed separately; assay: Half life in Sprague-Dawley rat at 1 mg/kg, iv by LC-MS/MS analysis; type: ADME, organism-based; design: dose 1 mg/kg, route intravenous; conditions: in vivo

Row | SMILES | half-life [min]
8 | O=C(N[C@@H](c1ccccn1)C1CC1)c1ccc2[nH]nc(-c3ccc(N4C5CCC4COC5)cc3)c2c1 | 24

test system: MDA-MB-468; assay: Cytotoxicity against human MDA-MB-468 cells after 5 days by sulforhodamine B assay; type: functional; conditions: Homo sapiens, MDA-MB-468, 120 h
Method in brief: (§1)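 Cancer lines were seeded at 800–6000 cells per well according to growth rate, 24 h before compound overlay. After culture, cells were fixed in situ and stained with sulforhodamine B. GI50 values were derived by curve fitting.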

Row | SMILES | GI50 [nM]
9 | O=C(N[C@@H](c1ccccn1)C1CC1)c1ccc2[nH]nc(-c3ccc(N4C5CCC4COC5)cc3)c2c1 | 130
10 | O=C(Nc1ccc2[nH]nc(-c3ccc(N4CCOCC4)cc3)c2c1)C(c1ccsc1)N1CCCC1 (racemic) | 160
11 | O=CN1[C@@H]2CC[C@H]1C[C@@H](Oc1ccc(-c3n[nH]c4ccc(C(=O)NC(c5ccsc5)C5CCC5)cc34)cc1)C2 (mixture of isomers) | 110
12 | CC(C)CC(NC(=O)c1ccc2[nH]nc(-c3ccc(O[C@H]4C[C@H]5CC[C@@H](C4)N5C=O)cc3)c2c1)c1ccccn1 (mixture of isomers) | 150

test system: not listed separately; assay: Half life in rat liver microsomes at 1 uM by LC-MS analysis; type: ADME; conditions: liver microsomes

Row | SMILES | half-life at 1 µM [min]
13 | O=C(N[C@@H](c1ccccn1)C1CC1)c1ccc2[nH]nc(-c3ccc(N4C5CCC4COC5)cc3)c2c1 | > 60

test system: not listed separately; assay: AUCinfinity in Sprague-Dawley rat at 1 mg/kg, iv by LC-MS/MS analysis; type: ADME, organism-based; design: time infinity, dose 1 mg/kg, route intravenous; conditions: plasma

Row | SMILES | AUC(0-inf) [ng·h/mL]
14 | O=C(N[C@@H](c1ccccn1)C1CC1)c1ccc2[nH]nc(-c3ccc(N4C5CCC4COC5)cc3)c2c1 | 240

target: Aurora kinase B/Inner centromere protein (Homo sapiens, UniProt Q96GD4); assay: Inhibition of AURKB/INCENP (unknown origin) preincubated for 15 mins prior to ATP addition by FRET-based homogenous assay; type: protein-complex assay; conditions: not given
Method in brief: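 The enzyme was AURKB/INCENP in a FRET-based homogeneous assay run to kit specifications, with ATP at 128 μM. […] Each IC50 came from a single determination, reported with its standard fitting error.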

Aurora kinase B/Inner centromere protein, sequence (Q96GD4 whole entry): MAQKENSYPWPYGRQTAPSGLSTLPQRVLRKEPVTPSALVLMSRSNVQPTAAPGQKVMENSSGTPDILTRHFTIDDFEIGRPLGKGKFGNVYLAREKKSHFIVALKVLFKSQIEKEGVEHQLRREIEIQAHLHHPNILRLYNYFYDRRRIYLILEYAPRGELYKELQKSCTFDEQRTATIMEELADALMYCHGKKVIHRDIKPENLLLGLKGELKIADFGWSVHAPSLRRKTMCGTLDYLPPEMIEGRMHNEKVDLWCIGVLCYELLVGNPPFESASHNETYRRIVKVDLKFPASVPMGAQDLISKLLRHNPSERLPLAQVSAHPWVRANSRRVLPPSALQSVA
Aurora kinase B/Inner centromere protein, sequence (Q9NQS7 whole entry, further chain): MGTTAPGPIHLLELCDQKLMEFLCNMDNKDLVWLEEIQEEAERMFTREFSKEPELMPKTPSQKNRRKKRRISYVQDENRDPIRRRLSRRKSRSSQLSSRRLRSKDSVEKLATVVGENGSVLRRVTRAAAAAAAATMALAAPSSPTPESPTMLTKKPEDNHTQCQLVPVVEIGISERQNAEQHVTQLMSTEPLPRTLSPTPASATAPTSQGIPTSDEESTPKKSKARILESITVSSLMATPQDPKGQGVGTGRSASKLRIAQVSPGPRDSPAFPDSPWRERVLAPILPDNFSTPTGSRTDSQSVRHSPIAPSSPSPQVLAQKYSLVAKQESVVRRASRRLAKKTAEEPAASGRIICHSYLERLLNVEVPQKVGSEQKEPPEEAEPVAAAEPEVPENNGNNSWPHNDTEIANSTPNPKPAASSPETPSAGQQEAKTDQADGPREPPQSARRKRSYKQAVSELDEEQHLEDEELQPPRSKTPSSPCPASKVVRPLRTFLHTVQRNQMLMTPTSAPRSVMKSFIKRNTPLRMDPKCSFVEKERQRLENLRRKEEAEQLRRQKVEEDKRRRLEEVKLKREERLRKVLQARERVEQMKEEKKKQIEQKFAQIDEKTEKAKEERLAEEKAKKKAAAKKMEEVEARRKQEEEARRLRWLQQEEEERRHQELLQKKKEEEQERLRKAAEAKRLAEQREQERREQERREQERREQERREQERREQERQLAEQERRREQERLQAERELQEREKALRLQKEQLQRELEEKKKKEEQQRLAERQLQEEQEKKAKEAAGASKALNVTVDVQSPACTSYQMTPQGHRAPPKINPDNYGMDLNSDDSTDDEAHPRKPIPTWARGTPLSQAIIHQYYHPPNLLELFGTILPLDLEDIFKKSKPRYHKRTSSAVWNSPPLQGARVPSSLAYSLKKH

Row | SMILES | IC50 [nM]
15 | O=C(N[C@@H](c1ccccn1)C1CC1)c1ccc2[nH]nc(-c3ccc(N4C5CCC4COC5)cc3)c2c1 | 1200
16 | O=CN1[C@@H]2CC[C@H]1C[C@@H](Oc1ccc(-c3n[nH]c4ccc(C(=O)NC(c5ccsc5)C5CCC5)cc34)cc1)C2 (mixture of isomers) | 1200
17 | CC(C)CC(NC(=O)c1ccc2[nH]nc(-c3ccc(O[C@H]4C[C@H]5CC[C@@H](C4)N5C=O)cc3)c2c1)c1ccccn1 (mixture of isomers) | 300

test system: not listed separately; assay: Cytotoxicity against human HCT116 cells after 5 days by sulforhodamine B assay; type: functional, HCT-116; conditions: Homo sapiens, HCT-116, 120 h; method in brief: as §1

Row | SMILES | GI50 [nM]
18 | O=C(N[C@@H](c1ccccn1)C1CC1)c1ccc2[nH]nc(-c3ccc(N4C5CCC4COC5)cc3)c2c1 | 21
19 | O=C(Nc1ccc2[nH]nc(-c3ccc(N4CCOCC4)cc3)c2c1)C(c1ccsc1)N1CCCC1 (racemic) | 27
20 | O=CN1[C@@H]2CC[C@H]1C[C@@H](Oc1ccc(-c3n[nH]c4ccc(C(=O)NC(c5ccsc5)C5CCC5)cc34)cc1)C2 (mixture of isomers) | 41
21 | CC(C)CC(NC(=O)c1ccc2[nH]nc(-c3ccc(O[C@H]4C[C@H]5CC[C@@H](C4)N5C=O)cc3)c2c1)c1ccccn1 (mixture of isomers) | 64

target: T1, Dual specificity protein kinase TTK (Homo sapiens, UniProt P33981); assay: Inhibition of amino terminal GST-fused full length human TTK using His6-SUMO-TTK-N as substrate preincubated for 15 mins prior to ATP addition by indirect ELISA detection system; conditions: not given
T1 sequence (P33981 whole entry): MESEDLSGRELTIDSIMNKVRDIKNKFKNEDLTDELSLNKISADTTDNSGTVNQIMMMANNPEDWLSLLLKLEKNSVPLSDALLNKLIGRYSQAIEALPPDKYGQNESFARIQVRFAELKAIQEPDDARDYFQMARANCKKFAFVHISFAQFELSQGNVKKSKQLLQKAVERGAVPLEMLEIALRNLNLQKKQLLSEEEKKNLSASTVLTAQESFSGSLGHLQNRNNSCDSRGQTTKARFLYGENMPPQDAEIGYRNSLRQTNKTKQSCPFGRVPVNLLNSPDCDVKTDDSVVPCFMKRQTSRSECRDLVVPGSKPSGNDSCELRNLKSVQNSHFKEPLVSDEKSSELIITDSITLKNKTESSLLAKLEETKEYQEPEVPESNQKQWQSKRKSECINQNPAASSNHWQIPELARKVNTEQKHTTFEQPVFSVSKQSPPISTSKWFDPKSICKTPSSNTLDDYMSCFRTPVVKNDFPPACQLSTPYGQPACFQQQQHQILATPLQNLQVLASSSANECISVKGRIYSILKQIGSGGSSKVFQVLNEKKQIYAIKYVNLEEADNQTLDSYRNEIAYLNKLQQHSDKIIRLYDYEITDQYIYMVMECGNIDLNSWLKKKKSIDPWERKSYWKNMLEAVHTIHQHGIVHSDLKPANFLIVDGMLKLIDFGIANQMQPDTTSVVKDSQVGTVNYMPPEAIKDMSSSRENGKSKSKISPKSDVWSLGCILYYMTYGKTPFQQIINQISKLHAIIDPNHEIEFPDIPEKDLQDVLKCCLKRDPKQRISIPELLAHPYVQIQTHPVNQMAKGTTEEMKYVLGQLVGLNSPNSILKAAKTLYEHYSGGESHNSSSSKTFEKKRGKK

Row | SMILES | IC50 [nM]
22 | O=C(N[C@@H](c1ccccn1)C1CC1)c1ccc2[nH]nc(-c3ccc(N4C5CCC4COC5)cc3)c2c1 | 2
23 | O=C(Nc1ccc2[nH]nc(-c3ccc(N4CCOCC4)cc3)c2c1)C(c1ccsc1)N1CCCC1 (racemic) | 11
24 | O=CN1[C@@H]2CC[C@H]1C[C@@H](Oc1ccc(-c3n[nH]c4ccc(C(=O)NC(c5ccsc5)C5CCC5)cc34)cc1)C2 (mixture of isomers) | 2.5
25 | CC(C)CC(NC(=O)c1ccc2[nH]nc(-c3ccc(O[C@H]4C[C@H]5CC[C@@H](C4)N5C=O)cc3)c2c1)c1ccccn1 (mixture of isomers) | 3

target: Cytochrome P450 3A4 (Homo sapiens, UniProt P08684); assay: Inhibition of human CYP3A4 using BFC as substrate preincubated for 10 mins followed by enzyme/substrate addition measured after 30 mins by fluorescence assay; type: ADME; conditions: not given
Sequence (P08684 whole entry): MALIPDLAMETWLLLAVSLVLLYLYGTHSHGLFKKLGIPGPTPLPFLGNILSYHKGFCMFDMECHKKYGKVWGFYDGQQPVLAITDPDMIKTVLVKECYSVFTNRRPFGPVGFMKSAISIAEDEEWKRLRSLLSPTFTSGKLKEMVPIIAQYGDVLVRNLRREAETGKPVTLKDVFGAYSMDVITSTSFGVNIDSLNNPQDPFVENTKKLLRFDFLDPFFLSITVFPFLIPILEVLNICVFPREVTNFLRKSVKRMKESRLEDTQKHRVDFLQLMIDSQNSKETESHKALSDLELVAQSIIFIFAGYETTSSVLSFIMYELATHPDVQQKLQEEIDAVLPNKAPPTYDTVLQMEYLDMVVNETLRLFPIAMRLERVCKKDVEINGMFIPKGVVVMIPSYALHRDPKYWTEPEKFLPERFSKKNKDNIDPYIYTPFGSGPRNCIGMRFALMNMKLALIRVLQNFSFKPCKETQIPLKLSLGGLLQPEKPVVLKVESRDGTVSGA

Row | SMILES | IC50 [nM]
26 | O=C(N[C@@H](c1ccccn1)C1CC1)c1ccc2[nH]nc(-c3ccc(N4C5CCC4COC5)cc3)c2c1 | 1400
27 | CC(C)CC(NC(=O)c1ccc2[nH]nc(-c3ccc(O[C@H]4C[C@H]5CC[C@@H](C4)N5C=O)cc3)c2c1)c1ccccn1 (mixture of isomers) | 410

test system: not listed separately; assay: Clearance in Sprague-Dawley rat at 1 mg/kg, iv by LC-MS/MS analysis; type: ADME, organism-based; design: dose 1 mg/kg, route intravenous; conditions: in vivo

Row | SMILES | clearance [mL/min/kg]
28 | O=C(N[C@@H](c1ccccn1)C1CC1)c1ccc2[nH]nc(-c3ccc(N4C5CCC4COC5)cc3)c2c1 | 71

test system: not listed separately; assay: Oral bioavailability in Sprague-Dawley rat at 5 mg/kg by LC-MS/MS analysis; type: ADME, organism-based; conditions: in vivo

Row | SMILES | bioavailability [%]
29 | O=C(N[C@@H](c1ccccn1)C1CC1)c1ccc2[nH]nc(-c3ccc(N4C5CCC4COC5)cc3)c2c1 | 75

test system: not listed separately; assay: AUCinfinity in athymic CD1 nude mouse at 10 mg/kg, po by LC-MS/MS analysis; type: ADME, organism-based, Plasma; design: time infinity, dose 10 mg/kg, route oral; conditions: athymic CD1 nude, plasma

Row | SMILES | AUC(0-inf) [ng·h/mL]
30 | O=C(N[C@@H](c1ccccn1)C1CC1)c1ccc2[nH]nc(-c3ccc(N4C5CCC4COC5)cc3)c2c1 | 2100

test system: not listed separately; assay: Cytotoxicity against human OVCAR3 cells after 5 days by sulforhodamine B assay; type: functional, OVCAR-3; conditions: Homo sapiens, OVCAR-3, 120 h

Row | SMILES | GI50 [nM]
31 | O=C(N[C@@H](c1ccccn1)C1CC1)c1ccc2[nH]nc(-c3ccc(N4C5CCC4COC5)cc3)c2c1 | 150

test system: not listed separately; assay: Half life in mouse liver microsomes at 1 uM by LC-MS analysis; type: ADME; conditions: liver microsomes

Row | SMILES | half-life at 1 µM [min]
32 | O=C(N[C@@H](c1ccccn1)C1CC1)c1ccc2[nH]nc(-c3ccc(N4C5CCC4COC5)cc3)c2c1 | > 60

test system: not listed separately; assay: AUCinfinity in Sprague-Dawley rat at 5 mg/kg, po by LC-MS/MS analysis; type: ADME, organism-based; design: time infinity, dose 5 mg/kg, route oral; conditions: plasma

Row | SMILES | AUC(0-inf) [ng·h/mL]
33 | O=C(N[C@@H](c1ccccn1)C1CC1)c1ccc2[nH]nc(-c3ccc(N4C5CCC4COC5)cc3)c2c1 | 890
